Measurements reported in PubChem BioAssay.
The other results are listed elsewhere or left out. A number with no mark means an inactive call. Active and inactive are the calls of the source.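 Rule for the calls, unless noted: active = mean activation over triplicate wells above the hit cutoff derived from the earlier primary screen (cut at about 11% in these data); inactive = the rest.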

How the values were obtained:
[1] = system: DAF-12 nuclear receptor (Heterodera glycines), GAL4-LBD fusion; experiment: H. glycines DAF-12 receptor agonists, confirmation, cell-based, luminescence, HEK293, GAL4-LBD fusion (AID 743050); conditions: HEK293 GAL4-hgDAF12 luciferase reporter, agonist mode; at 6.8 µM; stronger effect = higher value; percent of butyrate response;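 note: 0% = DMSO low control and 100% = 2 mM sodium butyrate high control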
[2] = molecular target: Oxysterols receptor LXR-beta (Homo sapiens) (UniProt P55055); experiment: LXR agonists, Gal4 luciferase reporter, confirmation, counter-screen for hgDAF-12 agonist project, cell-based, luminescence, HEK293, H. glycines campaign (AID 743051;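 active = mean activation of the triplicate above a set limit carried over from the primary screen, none filed active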); conditions: 24 h, at 6.8 µM, stronger effect = higher value
How it was run: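 Test system – Gal4-LXR luciferase reporter HEK293 cells · Dosing – single nominal test compound dose of 6.8 µM · Times – 24 h compound exposure at 37 °C, 5% CO2 · Detection – luciferase luminescence · Evaluation – % activation versus DMSO and positive controls · Benchmarks – DMSO low control · Repeats – triplicate wells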

[3] = molecular target: Galanin receptor type 2 (Homo sapiens) (UniProt O43603); experiment: GALR2 antagonists, retest of hits, confirmation, cell-based (AID 866; in the data active = inhibition above about 27%;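 note: cells stimulated with galanin at about its EC80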); conditions: GALR2-expressing cells, antagonist mode, at 4 µM, stronger effect = higher value
[4] = inhibitors of NFAT-driven beta-lactamase reporter, confirmation, counter-screen for GALR2 antagonist project, CHO NFAT-bla cells, FRET readout (AID 867;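 active = inhibition above the mean inhibition across tested compounds plus 3 SD, cut at about 27% in these data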;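 note: 0% = 500 nM thapsigargin stimulated wells and 100% = unstimulated BSA only wells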); conditions: thapsigargin-stimulated, at 4.2 µM, stronger effect = higher value

Sequence of Oxysterols receptor LXR-beta (Homo sapiens) (P55055 whole entry, looked up, the tested form may be a part): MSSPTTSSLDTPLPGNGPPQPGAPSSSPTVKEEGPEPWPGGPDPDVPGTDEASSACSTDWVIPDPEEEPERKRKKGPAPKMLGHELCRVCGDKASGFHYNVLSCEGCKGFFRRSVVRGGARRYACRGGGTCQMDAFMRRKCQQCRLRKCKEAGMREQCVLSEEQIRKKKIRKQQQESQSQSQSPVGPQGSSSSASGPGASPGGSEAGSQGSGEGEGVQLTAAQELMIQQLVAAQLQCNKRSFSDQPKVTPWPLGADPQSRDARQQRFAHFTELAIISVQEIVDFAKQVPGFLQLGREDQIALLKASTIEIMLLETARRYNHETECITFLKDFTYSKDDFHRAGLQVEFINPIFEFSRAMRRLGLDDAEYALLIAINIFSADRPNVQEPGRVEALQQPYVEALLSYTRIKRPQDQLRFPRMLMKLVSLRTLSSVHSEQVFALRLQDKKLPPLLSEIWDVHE
Sequence of Galanin receptor type 2 (Homo sapiens) (O43603 whole entry, looked up): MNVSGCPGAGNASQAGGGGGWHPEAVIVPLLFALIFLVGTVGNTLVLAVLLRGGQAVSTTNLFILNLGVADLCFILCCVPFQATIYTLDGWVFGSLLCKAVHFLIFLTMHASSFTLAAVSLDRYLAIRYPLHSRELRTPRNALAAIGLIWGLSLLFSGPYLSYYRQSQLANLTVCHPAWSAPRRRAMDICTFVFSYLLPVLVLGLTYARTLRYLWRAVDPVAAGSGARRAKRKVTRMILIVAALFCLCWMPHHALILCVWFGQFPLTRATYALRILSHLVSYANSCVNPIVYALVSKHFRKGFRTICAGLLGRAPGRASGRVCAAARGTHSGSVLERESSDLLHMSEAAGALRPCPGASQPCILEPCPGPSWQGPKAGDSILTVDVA

## O=C(NC(=S)NC1CCCCC1)c1ccc(Cl)cc1
[1]
  activation: 11.3% (active)
[2]
  activation: 0.45%

## CC(C)(C)c1csc(NC2=NS(=O)(=O)c3ccccc32)n1
[1]
  activation: 15.4% (active)
[2]
  activation: 0.75%

## Cc1ccc2nc(-c3ccc(SCC(=O)Nc4cc(C)on4)nc3)[nH]c2c1
[1]
  activation: 15.6% (active)
[2]
  activation: 0.54%

## CCOc1ccc(OCc2cccc(C(=O)N(CC)CC)c2)cc1
[1]
  activation: 19.5% (active)
[2]
  activation: 0.78%

## Cc1ccn(-c2cccc(-n3ccc(C)n3)n2)n1
[1]
  activation: 15.2% (active)
[2]
  activation: 0.61%

## Brc1ccc(C2CC(c3ccccc3)=Nc3ccccc3N2)cc1 (stereo not given)
[1]
  activation: 17.4% (active)
[2]
  activation: 0.65%

## Cc1ccc(NC(=O)c2sccc2C)cc1[N+](=O)[O-]
[1]
  activation: 11% (active)
[2]
  activation: 0.43%

## Cc1cccc(NC(=S)NC(=O)c2ccc(Br)o2)c1
[1]
  activation: 11.1% (active)
[2]
  activation: 0.48%

## Fc1ccccc1-c1cc2cc3c(cc2cn1)OCO3
[1]
  activation: 18.4% (active)
[2]
  activation: 0.79%

## O=C(Nc1ccc(C2CC2(Cl)Cl)cc1)c1cccc([N+](=O)[O-])c1 (stereo not given)
[1]
  activation: 15.2% (active)
[2]
  activation: 0.56%

## N#CC1(Nc2ccc(-c3ccc(Cl)cc3)cc2)CCCC1
[1]
  activation: 8.29%
[2]
  activation: 0.34%

## N/C(=N\OC(=O)CCC1CCCCC1)c1ccccn1
[1]
  activation: 12.3% (active)
[2]
  activation: 0.49%

## Cc1ccc(NC(=O)c2ccco2)cc1
[1]
  activation: 11.2% (active)
[2]
  activation: 0.49%

## O=C(NCCc1c[nH]c2ccccc12)c1cc2ccccc2oc1=O
[1]
  activation: 13.4% (active)
[2]
  activation: 0.56%

## CC(=O)c1ccccc1NC(=O)COC(=O)C1COc2ccccc2O1 (stereo not given)
[1]
  activation: -0.02%
[2]
  activation: 0.04%

## Cc1ccsc1C(=O)N/N=C/c1ccc([N+](=O)[O-])cc1
[1]
  activation: 15.8% (active)
[2]
  activation: 0.59%

## Cc1cccc(N(CC(=O)Nc2ccc(-c3nc4ccc(C)cc4s3)cc2)S(C)(=O)=O)c1
[1]
  activation: 19.8% (active)
[2]
  activation: 0.65%

## COc1ccc(C)cc1NC(=O)c1[nH]c(C)c(C(C)=O)c1C
[3]
  inhibition: 22.8%
[4]
  inhibition: 4.72%

## c1ccc(-c2nnc(SCc3nc4ccccc4[nH]3)o2)cc1
[3]
  inhibition: 13.7%
[4]
  inhibition: 5.82%

## COc1ccc(NC(=S)N2N=CCC2c2ccccc2)cc1 (stereo not given)
[1]
  activation: 13.8% (active)
[2]
  activation: 0.76%

## CNS(=O)(=O)c1ccc(NC(=O)Nc2ccc3c(c2)OCO3)cc1
[1]
  activation: 13.2% (active)
[2]
  activation: 0.5%

## COc1ccc(CNC(=O)COc2ccccc2C(=O)c2cnn(-c3ccccc3)c2)cc1OC
[1]
  activation: 10.3%
[2]
  activation: 0.65%

## COc1ccc(Nc2ccc3ccccc3c2)cc1
[1]
  activation: 13% (active)
[2]
  activation: 0.53%

## O=C(Nc1ccc2ccccc2c1[N+](=O)[O-])c1ccccc1
[1]
  activation: 17.7% (active)
[2]
  activation: 0.89%

## c1ccc(CN=C2Nc3ccccc3CS2)nc1
[1]
  activation: 12.9% (active)
[2]
  activation: 0.55%

## Cn1c(-c2ccc(C(=O)c3ccccc3)s2)nc2ccccc21
[1]
  activation: 17.6% (active)
[2]
  activation: 0.88%

## COc1ccc(C(=O)O/N=C(\N)c2ccccn2)cc1[N+](=O)[O-]
[1]
  activation: 15% (active)
[2]
  activation: 0.59%

## CCCNC(=O)c1c(Cl)cnn1-c1ccc(C)cc1
[1]
  activation: 9.95%
[2]
  activation: 0.55%

## C/C(=N\NC(=O)OC(C)(C)C)c1ccc[nH]1
[1]
  activation: 13.8% (active)
[2]
  activation: 0.45%

## O=C(/C=C/Sc1ncn[nH]1)c1ccc(Cl)cc1
[3]
  inhibition: 50.7% (active)
[4]
  inhibition: 17%

## COc1cccc(/C=C/C(=O)Nc2ccc3c(c2)OCCO3)c1
[1]
  activation: 12.4% (active)
[2]
  activation: 0.69%

## Cc1cccc(NC(=O)/C=C/c2ccc3c(c2)OCO3)n1
[1]
  activation: 18.1% (active)
[2]
  activation: 0.84%

## COc1ccc(/C=C2/CCCc3ccccc3C2=O)cc1
[1]
  activation: 18.7% (active)
[2]
  activation: 0.78%

## Oc1cccc2cc(-c3ccncc3)cnc12
[1]
  activation: 5.92%
[2]
  activation: 0.18%

## Cc1cc(O)c(NC(=O)c2ccc(C)c([N+](=O)[O-])c2)cc1C
[1]
  activation: 10%
[2]
  activation: 0.55%

## COC(=O)N/N=C/c1cn(CCCOc2ccc(C)cc2)c2ccccc12
[1]
  activation: 6.55%
[2]
  activation: 0.17%

## O=C(Nc1ccc(Cl)c(Cl)c1)c1ccccc1NC(=O)C1CC=CCC1C(=O)O (stereo not given)
[1]
  activation: 10.2%
[2]
  activation: 0.27%

## O=[N+]([O-])c1ccc2c(c1)Nc1nc3ccccc3nc1N2
[1]
  activation: 25.8% (active)
[2]
  activation: 1.35%

## FC(F)(F)c1cnc(Oc2ccccc2-c2nnc(-c3ccc(Cl)cc3)o2)c(Cl)c1
[3]
  inhibition: 3.44%
[4]
  inhibition: 8.76%

## Cc1cc(-c2n[nH]c(=S)n2/N=C/C(Br)=C/c2ccccc2)n[nH]1
[3]
  inhibition: 44.1% (active)
[4]
  inhibition: 20.9%

## Fc1ccc2[nH]c3c(N4CCN(Cc5ccc6c(c5)OCO6)CC4)ncnc3c2c1
[3]
  inhibition: 50.2% (active)
[4]
  inhibition: 24.3%

## O=[N+]([O-])c1cc(S(=O)(=O)N2CCCC2)ccc1NN=C1CCCC1
[1]
  activation: -0.65%
[2]
  activation: -0.04%

## COc1ccc(-c2cn3cccnc3n2)cc1
[1]
  activation: 9.37%
[2]
  activation: 0.23%

## COc1ccc(/C=C/C(=O)Nc2ccc(C34CC5CC(CC(O)(C5)C3)C4)cc2)cc1OC
[3]
  inhibition: 43.6% (active)
[4]
  inhibition: 21.4%

## O=C(NCCCN1CCOCC1)c1cc(-c2ccccc2F)no1
[1]
  activation: 11.6% (active)
[2]
  activation: 0.17%

## O=C(CNC(=O)OCc1ccccc1)Oc1cc2oc(=O)cc(-c3ccccc3)c2cc1Cl
[3]
  inhibition: 33.2% (active)
[4]
  inhibition: 37% (active)

## O=C(Nc1ncccc1O)c1ccc(S(=O)(=O)N2CCCC2)cc1
[1]
  activation: 14.2% (active)
[2]
  activation: 0.03%

## CC(C)c1cc(C(N)=O)c(NC(=O)c2cccc(COc3ccc(Br)cc3)c2)s1
[1]
  activation: 14% (active)
[2]
  activation: 0.51%

## O=C(Nn1c(SCc2ccc([N+](=O)[O-])cc2)nc2ccccc2c1=O)c1ccc(F)cc1
[1]
  activation: 11% (active)
[2]
  activation: 0.57%

## COCC(C)NC(=O)c1ccc(Cl)c(Cl)c1 (stereo not given)
[3]
  inhibition: 10.6%
[4]
  inhibition: 4.96%
